Experiments:
[1] = system: Brassica rapa subsp. oleifera; test: Herbicidal activity against Brassica rapa subsp. oleifera assessed as inhibition of fresh weed plant weight at 22.5 g/ha using pre-emergence treatment protocol; assay type: functional
Digitaria sanguinalis [2] = test: Herbicidal activity against Digitaria sanguinalis (hairy crabgrass) assessed as inhibition of fresh weed plant weight at 45 g/ha using pre-emergence treatment protocol; assay type: functional
Amaranthus retroflexus [3] = test: Herbicidal activity against Amaranthus retroflexus assessed as inhibition of fresh weed plant weight at 45 g/ha using pre-emergence treatment protocol; assay type: functional
Amaranthus retroflexus [4] = test: Herbicidal activity against Amaranthus retroflexus assessed as inhibition of fresh weed plant weight at 93.75 g/ha using pre-emergence treatment protocol; assay type: functional
Digitaria sanguinalis [5] = test: Herbicidal activity against Digitaria sanguinalis (hairy crabgrass) assessed as inhibition of fresh weed plant weight at 187.5 g/ha using pre-emergence treatment protocol; assay type: functional
[6] = target: T1, Protoporphyrinogen IX oxidase (Zea mays, UniProt Q9M629); test: Inhibition of protoporphyrinogen oxidase in Zea mays (maize) seedlings leaves etioplasts using protoporphyrinogen IX incubated for 30 min by fluorescence spectroscopy
T1 sequence (Q9M629 whole entry): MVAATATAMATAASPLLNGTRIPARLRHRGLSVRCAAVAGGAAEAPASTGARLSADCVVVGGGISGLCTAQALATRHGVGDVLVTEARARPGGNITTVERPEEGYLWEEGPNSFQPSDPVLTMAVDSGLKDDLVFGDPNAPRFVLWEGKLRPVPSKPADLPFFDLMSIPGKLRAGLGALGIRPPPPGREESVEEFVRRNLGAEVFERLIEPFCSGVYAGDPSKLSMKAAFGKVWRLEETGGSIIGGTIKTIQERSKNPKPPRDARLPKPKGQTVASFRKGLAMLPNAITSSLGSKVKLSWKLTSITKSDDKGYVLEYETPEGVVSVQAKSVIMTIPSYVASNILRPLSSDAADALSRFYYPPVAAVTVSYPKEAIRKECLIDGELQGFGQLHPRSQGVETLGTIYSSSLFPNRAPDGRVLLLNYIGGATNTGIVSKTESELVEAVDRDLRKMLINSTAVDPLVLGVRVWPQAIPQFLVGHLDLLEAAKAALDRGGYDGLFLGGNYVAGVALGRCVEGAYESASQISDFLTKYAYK

Digitaria sanguinalis [7] = test: Herbicidal activity against Digitaria sanguinalis (hairy crabgrass) assessed as inhibition of fresh weed plant weight at 93.75 g/ha using pre-emergence treatment protocol; assay type: functional
[8] = system: Brassica rapa subsp. oleifera; test: Herbicidal activity against Brassica rapa subsp. oleifera assessed as inhibition of fresh weed plant weight at 93.75 g/ha using pre-emergence treatment protocol; assay type: functional
Echinochloa crus-galli [9] = test: Herbicidal activity against Echinochloa crus-galli (barnyard grass) assessed as inhibition of fresh weed plant weight at 93.75 g/ha using pre-emergence treatment protocol; assay type: functional
Amaranthus retroflexus [10] = test: Herbicidal activity against Amaranthus retroflexus assessed as inhibition of fresh weed plant weight at 187.5 g/ha using pre-emergence treatment protocol; assay type: functional
Digitaria sanguinalis [11] = test: Herbicidal activity against Digitaria sanguinalis (hairy crabgrass) assessed as inhibition of fresh weed plant weight at 22.5 g/ha using pre-emergence treatment protocol; assay type: functional
[12] = system: Brassica rapa subsp. oleifera; test: Herbicidal activity against Brassica rapa subsp. oleifera assessed as inhibition of fresh weed plant weight at 45 g/ha using pre-emergence treatment protocol; assay type: functional
Amaranthus retroflexus [13] = test: Herbicidal activity against Amaranthus retroflexus assessed as inhibition of fresh weed plant weight at 22.5 g/ha using pre-emergence treatment protocol; assay type: functional
Echinochloa crus-galli [14] = test: Herbicidal activity against Echinochloa crus-galli (barnyard grass) assessed as inhibition of fresh weed plant weight at 187.5 g/ha using pre-emergence treatment protocol; assay type: functional
Procedure, shortened: (§1)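 Test compounds made up as emulsions by dissolving in 100 µL N,N-dimethylformamide, then adding a little Tween 20 and water. For post-emergence, weed seedlings at one leaf and one stem were sprayed at the same rates as the pre-emergence test. Fresh weight was recorded 15 days after treatment and expressed as percent inhibition versus controls. All treatments were run in triplicate.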

[15] = system: Brassica rapa subsp. oleifera; test: Herbicidal activity against Brassica rapa subsp. oleifera assessed as inhibition of fresh weed plant weight at 187.5 g/ha using pre-emergence treatment protocol; assay type: functional
Echinochloa crus-galli [16] = test: Herbicidal activity against Echinochloa crus-galli (barnyard grass) assessed as inhibition of fresh weed plant weight at 22.5 g/ha using pre-emergence treatment protocol; assay type: functional; procedure, shortened: as §1
Echinochloa crus-galli [17] = test: Herbicidal activity against Echinochloa crus-galli (barnyard grass) assessed as inhibition of fresh weed plant weight at 45 g/ha using pre-emergence treatment protocol; assay type: functional

In the case of `C#CCN1C(=O)COc2cc(F)c(N3C(=O)C4=C(CCCC4)C3=O)cc21` [FLUMIOXAZIN], the inhibition at 22.5 g/ha [1] is reported as 92.6%, the inhibition at 45 g/ha (Digitaria sanguinalis [2]) is reported as 100% and the inhibition at 45 g/ha (Amaranthus retroflexus [3]) is reported as 100%. For the same compound, the inhibition at 93.75 g/ha (Amaranthus retroflexus [4]) was 100%, the inhibition at 187.5 g/ha (Digitaria sanguinalis [5]) was 100% and the IC50 [6] was 3.24 nM. It also gave an inhibition at 93.75 g/ha (Digitaria sanguinalis [7]) of 100%, an inhibition at 93.75 g/ha [8] of 100% and an inhibition at 93.75 g/ha (Echinochloa crus-galli [9]) of 100%. The inhibition at 187.5 g/ha (Amaranthus retroflexus [10]) was 100%, the inhibition at 22.5 g/ha (Digitaria sanguinalis [11]) was 85.4% and the inhibition at 45 g/ha [12] was 100%. For the same compound, the inhibition at 22.5 g/ha (Amaranthus retroflexus [13]) was 100%, the inhibition at 187.5 g/ha (Echinochloa crus-galli [14]) was 100% and the inhibition at 187.5 g/ha [15] was 100%. It also gave an inhibition at 22.5 g/ha (Echinochloa crus-galli [16]) of 40.9% and an inhibition at 45 g/ha (Echinochloa crus-galli [17]) of 71.4%.

From ChEMBL document CHEMBL3044834, “Novel protoporphyrinogen oxidase inhibitors: 3H-pyrazolo[3,4-d][1,2,3]triazin-4-one derivatives” (J Agric Food Chem, 2008)
